Measured values published in PubChem BioAssay.
Results filed as inconclusive are left out.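 Rule for the calls, unless noted: active = RAM network inhibition above 8.4% in each of two replicates, 3 SD over the compound average; inconclusive = above 8.4% inhibition in only one replicate; inactive = 8.4% inhibition or less in each replicate.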

Assays:
[1] = S. cerevisiae growth inhibition in permissive medium (OD615), pilot counter-assay for S. cerevisiae lifespan shortening project, permissive growth control (AID 705;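 active = growth inhibition above 25% in both replicates, a cutoff set 3 SD above the mean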); details: OD615, 24 h, at 10 µM, hits give high values
Method in brief: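 System: Engineered DeaD yeast | Buffer or medium: SC raffinose/galactose permissive medium | Incubation: Cells pre-grown 4 h, then 24 h compound exposure, 30 °C humidified | Measured by: Absorbance (optical density) at 615 nm | Read-out: Reduction in yeast growth (OD615)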

[2] = S. cerevisiae growth inhibition in restrictive medium, OD615, pilot screen, restrictive growth control, yeast lifespan reduction project (AID 706;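 active = growth inhibition above a set limit, 3 SD over mean compound inhibition, in both replicates, cut at about 43% in these data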;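 note: modified DeaD lifespan yeast strain shifted to restrictive glucose medium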); details: OD615, 48 h, at 10 µM, hits give high values
Method in brief: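 Material: modified S. cerevisiae; Medium: glucose-based CSMM-D restrictive medium; Compound dosing: one concentration, 10 µM final, 0.25% DMSO; Incubation: 48 h compound exposure at 30 °C; Measured by: OD615.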

[3] = doxorubicin toxicity protection in MRP-1 cells – H69AR cells, CellTiter-Glo, duplicate, MRP-1 activator project, pilot screen (AID 807;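 active = viability increase at or above a cutoff of the median across tested compounds plus 3 SD, cut at about 8.5% in these data, passing the limit was not always enough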;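 note: compound pretreatment 18-22 h then 72 h combined with doxorubicin; 0% = doxorubicin alone and 100% = vehicle without doxorubicin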); details: H69AR viability with doxorubicin, CellTiter-Glo luminescence; at 10 µM; hits give high values
[4] = viability of HCT116 without oncogenic beta-catenin – human colon tumor cells, pilot screen (AID 823;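 active = cell viability at or below a set limit in both duplicate runs, the limit being the all-compound median minus 4 SD, cut at about 23% in these data, passing the limit was not always enough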;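 note: 0% = wells killed by 20 µM Hyamine and 100% = untreated DMSO cell wells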); details: HCT116 beta-catenin knockout viability, CellTiter-Glo, 60 h; at 10 µM; hits give low values
[5] = RAM pathway blockade in budding yeast – dse1pr::URA3 reporter, 5-FOA selection, pilot screen (AID 869;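 active = inhibition over a set limit, the all-compound mean plus 3 SD, in both replicate runs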;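 note: 0% = DMSO wells with no growth and 100% = 10 µM 1-NA-PP1 with full growth; RAM network block rescues cells from 5-FOA so hits raise OD615 growth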); details: S. cerevisiae dse1pr::URA3 5-FOA growth, OD615, 2 d; at 10 µM; hits give high values; strain carries analog-sensitive mutant Cbk1 kinase
[6] = RAM signaling pathway blockade in yeast – S. cerevisiae, Pdr1DBD-CYC8 efflux-inhibited sensitized strain, primary screen (AID 1298);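 note: 0% = DMSO untreated cells without growth and 100% = 10 µM 1-NA-PP1 full growth; higher means more yeast growth rescued from 5-FOA killing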; details: S. cerevisiae cbk1-as DSE1-URA3 strain, 5-FOA growth OD615, 2 d; at 50 µM; hits give high values
[7] = viability of PTEN-null HCT116 cells – cell-based, HCT116 clonal line, CellTiter-Glo, pilot screen (AID 824;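 active = viability at or below 27.92% in each of two runs, the all-compound median minus 4 SD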;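 note: 0% = 20 µM Hyamine control and 100% = vehicle cell control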); details: HCT116 PTEN-deleted viability, 60 h, at 10 µM, hits give low values

CC1CN(C(=O)c2ccccc2C(=O)c2ncc[nH]2)CC(C)O1 (configuration not stated)
inactive: growth inhibition [1] -19.6% | growth inhibition [2] 14.7% | viability increase [3] -1.55% | viability [4] 99% | inhibition [5] 2.07% | RAM network inhibition [6] 2.87%

CC(=O)NCC(=O)N(c1c(C)n(C)n(-c2ccccc2)c1=O)C1(C(=O)NC2CCCC2)CCCCC1
inactive: growth inhibition [1] 10% | growth inhibition [2] -0.075% | viability increase [3] -0.84% | viability [4] 97.2% | inhibition [5] 1.13% | RAM network inhibition [6] -0.72%

CC(=O)N1CCC(Nc2ccc(C)cc2)CC1
inactive: growth inhibition [1] -15.6% | growth inhibition [2] -9.18% | viability increase [3] 0.99% | viability [4] 101% | viability [7] 97.3% | inhibition [5] -0.41% | RAM network inhibition [6] 1.48%

O=C(O)C1C2C=CC(C2)C1C(=O)NCCc1cccc(Cl)c1 (configuration not stated)
inactive: growth inhibition [1] -2.6% | growth inhibition [2] 3.11% | viability increase [3] -1.41% | viability [4] 104% | viability [7] 94.7% | inhibition [5] 0.045% | RAM network inhibition [6] 2.92%

COc1ccccc1-c1c(C#N)c(SCC(=O)N2CCCC2)nc(C)c1C(N)=O
inactive: growth inhibition [1] -2.97% | growth inhibition [2] -7.78% | viability increase [3] -0.18% | viability [4] 101% | viability [7] 98.2% | inhibition [5] 1.73% | RAM network inhibition [6] 1.04%

Cc1ccc(C2CC(c3ccco3)n3nc(N)nc3N2)cc1 (configuration not stated)
inactive: growth inhibition [1] 4.36% | growth inhibition [2] 11.9% | viability increase [3] -1.44% | viability [4] 96.5% | viability [7] 99.8% | inhibition [5] -1.15% | RAM network inhibition [6] 3.41%

O=C(c1ccc(F)cc1)c1cn[nH]c1-c1ccccc1O
inactive: growth inhibition [1] -15.3% | growth inhibition [2] -15.9% | viability increase [3] -1.5% | viability [4] 99.5% | viability [7] 94.9% | inhibition [5] 2.42% | RAM network inhibition [6] 4.4%

Cc1ccnc(Sc2nc3c(c(=O)[nH]c(=O)n3C)n2CCCc2ccccc2)n1
inactive: growth inhibition [1] -17.7% | growth inhibition [2] 2.31% | viability increase [3] -2.18% | viability [4] 91.8% | inhibition [5] 1.6% | RAM network inhibition [6] 1.4%

COCCCNC(=O)Cn1nnc(-c2ccc(NC(=O)c3ccc(F)cc3)cc2)n1
inactive: growth inhibition [1] -9.11% | growth inhibition [2] -28.5% | viability increase [3] 0.73% | viability [4] 99.7% | viability [7] 96.8% | inhibition [5] 0.705% | RAM network inhibition [6] 4.54%

Nc1ncnc2c1ncn2C1CCC(CO)C(O)C1 (configuration not stated)
inactive: growth inhibition [1] 3.96% | growth inhibition [2] -0.275% | viability increase [3] -3.38% | viability [4] 107% | inhibition [5] 1.32% | RAM network inhibition [6] 3.68%

CCOC(=O)C1CCN(C(=O)c2ccc(NC(=O)C3CCCO3)cc2)CC1 (configuration not stated)
inactive: growth inhibition [1] -14.9% | growth inhibition [2] -7.09% | viability increase [3] -2.64% | viability [4] 88.8% | inhibition [5] 1.09% | RAM network inhibition [6] 3.28%

Cn1nnc2c(NCc3ccco3)nccc21
inactive: growth inhibition [1] -26% | growth inhibition [2] -1.62% | viability increase [3] -4.4% | viability [4] 96.6% | inhibition [5] 3.05% | RAM network inhibition [6] 0.93%

NC1=C(c2ccc(F)cc2)C(=O)CS1
inactive: growth inhibition [1] -17.2% | growth inhibition [2] 4.04% | viability increase [3] -1.22% | viability [4] 91.1% | inhibition [5] 1.85% | RAM network inhibition [6] 5.83%

O=C(NC(C(=O)c1ccccc1)N1CCCCC1)c1ccccc1 (configuration not stated)
inactive: growth inhibition [1] -8.09% | growth inhibition [2] -3.47% | viability increase [3] -2.31% | viability [4] 91.2% | viability [7] 98% | inhibition [5] -0.65% | RAM network inhibition [6] 1.67%

C=CCn1c(=O)[nH]c2cc(C(=O)N3CCN(c4cccc(Cl)c4)CC3)ccc2c1=O
inactive: growth inhibition [1] -16.5% | growth inhibition [2] -12.3% | viability increase [3] -6.95% | viability [4] 79.3% | inhibition [5] 3.33% | RAM network inhibition [6] 3.07%
